Experimental data as given in PMC6626631 (Biochemical and biophysical research communications, 2018).
pIC50: −log10 of the molar value. “Also recorded” adds a separate entry of the source.

Tests used:
Format in all cases: biochemical
[1] = target: DRP1 (Homo sapiens, UniProt O00429); test: Malachite green GTPase activity assay in the absence of liposomes, DRP1; conditions: dose response in presence vs absence of liposomes
[2] = target: Human DRP1 (1—699) (Homo sapiens, UniProt O00429); test: Liposome-dependent malachite green GTPase activity assay, DRP1
In short: (§1)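 Ni-NTA-purified E. coli enzyme (tag removed for dynamin-1, OPA1), 0.6 μM, preincubated 20 min RT with 80:20 soybean polar lipid:cardiolipin liposomes (0.1 mg/mL) and compound or DMSO; started by 1 mM GTP at 37 °C in 10 mM Hepes pH 7.0, 100 mM KCl, 4 mM MgCl2, 1% DMSO. EDTA stop, malachite green, A650 to phosphate rate; IC50 4-parameter fit.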

[3] = target: T1, OPA1 (195—960) (Homo sapiens, UniProt O60313); test: Liposome-dependent malachite green GTPase activity assay, OPA1; conditions: read-out: Potency of inhibition, OPA1; data not shown
T1 sequence (O60313 195-960): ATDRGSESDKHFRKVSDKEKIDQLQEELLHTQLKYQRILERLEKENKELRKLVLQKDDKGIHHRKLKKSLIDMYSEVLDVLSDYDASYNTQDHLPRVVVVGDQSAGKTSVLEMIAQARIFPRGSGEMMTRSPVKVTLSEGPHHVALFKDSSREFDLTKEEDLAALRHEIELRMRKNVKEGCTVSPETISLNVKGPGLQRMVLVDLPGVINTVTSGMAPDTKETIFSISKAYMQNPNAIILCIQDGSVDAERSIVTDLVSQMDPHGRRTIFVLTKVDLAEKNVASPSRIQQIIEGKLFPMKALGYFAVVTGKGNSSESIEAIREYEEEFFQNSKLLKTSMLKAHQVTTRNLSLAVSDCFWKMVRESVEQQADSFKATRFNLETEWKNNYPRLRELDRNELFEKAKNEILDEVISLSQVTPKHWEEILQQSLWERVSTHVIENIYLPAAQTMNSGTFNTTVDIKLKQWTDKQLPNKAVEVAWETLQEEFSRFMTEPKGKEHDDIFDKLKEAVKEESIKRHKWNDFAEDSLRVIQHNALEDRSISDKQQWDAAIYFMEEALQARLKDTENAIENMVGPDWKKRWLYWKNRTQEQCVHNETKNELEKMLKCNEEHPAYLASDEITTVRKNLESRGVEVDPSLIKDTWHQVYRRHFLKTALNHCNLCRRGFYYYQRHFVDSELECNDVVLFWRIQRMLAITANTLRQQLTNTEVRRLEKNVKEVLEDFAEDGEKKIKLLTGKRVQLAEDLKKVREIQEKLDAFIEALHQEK
In short: as §1

[4] = target: T2, dynamin-1 (1—752) (Homo sapiens, UniProt Q05193); test: Liposome-dependent malachite green GTPase activity assay, dynamin-1; conditions: read-out: Potency of inhibition, dynamin-1; data not shown
T2 sequence (Q05193 1-752): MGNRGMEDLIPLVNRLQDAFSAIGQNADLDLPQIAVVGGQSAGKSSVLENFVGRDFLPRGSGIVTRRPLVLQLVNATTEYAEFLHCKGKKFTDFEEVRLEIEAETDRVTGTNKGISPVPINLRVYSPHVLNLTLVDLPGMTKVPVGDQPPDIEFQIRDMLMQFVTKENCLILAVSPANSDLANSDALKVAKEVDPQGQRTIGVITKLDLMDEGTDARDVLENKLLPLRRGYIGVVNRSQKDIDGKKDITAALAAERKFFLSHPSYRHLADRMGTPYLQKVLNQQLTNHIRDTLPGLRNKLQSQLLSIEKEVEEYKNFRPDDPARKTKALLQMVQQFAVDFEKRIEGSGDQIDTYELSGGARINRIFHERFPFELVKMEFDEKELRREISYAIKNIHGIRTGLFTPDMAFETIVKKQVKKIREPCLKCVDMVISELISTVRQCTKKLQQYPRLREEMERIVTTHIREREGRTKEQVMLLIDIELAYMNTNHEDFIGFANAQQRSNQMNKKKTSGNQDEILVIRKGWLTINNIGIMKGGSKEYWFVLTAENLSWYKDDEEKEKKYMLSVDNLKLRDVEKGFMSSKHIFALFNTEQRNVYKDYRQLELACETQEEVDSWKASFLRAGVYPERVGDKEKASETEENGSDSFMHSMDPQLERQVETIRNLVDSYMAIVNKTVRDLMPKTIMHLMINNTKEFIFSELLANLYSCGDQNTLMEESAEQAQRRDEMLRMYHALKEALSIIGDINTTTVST
In short: as §1

Chain of Human DRP1 (1—699) (O00429 1-699 isoform O00429-4): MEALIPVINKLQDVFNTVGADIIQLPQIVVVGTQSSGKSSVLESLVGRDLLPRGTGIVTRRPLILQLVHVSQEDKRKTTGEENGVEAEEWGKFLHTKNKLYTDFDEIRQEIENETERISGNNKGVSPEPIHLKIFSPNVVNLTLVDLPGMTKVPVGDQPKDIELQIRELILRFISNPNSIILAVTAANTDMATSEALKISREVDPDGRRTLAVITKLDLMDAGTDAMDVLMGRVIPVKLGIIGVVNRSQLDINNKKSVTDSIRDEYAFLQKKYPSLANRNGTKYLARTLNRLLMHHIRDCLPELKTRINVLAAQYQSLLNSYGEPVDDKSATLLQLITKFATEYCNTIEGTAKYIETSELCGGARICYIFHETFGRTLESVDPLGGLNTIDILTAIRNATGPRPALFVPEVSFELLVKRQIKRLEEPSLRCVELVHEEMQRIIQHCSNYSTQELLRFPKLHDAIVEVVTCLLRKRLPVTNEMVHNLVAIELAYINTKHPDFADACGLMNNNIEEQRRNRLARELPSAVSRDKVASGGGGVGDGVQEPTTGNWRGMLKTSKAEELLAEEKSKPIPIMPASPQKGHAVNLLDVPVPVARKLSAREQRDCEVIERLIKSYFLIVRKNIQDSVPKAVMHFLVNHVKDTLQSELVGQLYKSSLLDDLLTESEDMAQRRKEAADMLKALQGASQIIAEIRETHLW
Chain of DRP1 (O00429 1-699 isoform O00429-4): as above

Potency/activity in the absence of liposomes [1] | pIC50 ([2]; read-out: Potency of inhibition, DRP1, data not shown) | pIC50 [3] | pIC50 [4] | SMILES | Inhibition of DRP1 GTPase activity (in words) ([2]; presence of liposomes, up to 100 μM compound concentration)
unaffected by liposomes | 3.30 to 3.52 | 3.30 to 3.52 | 3.30 to 3.52 | Nc1nc2c(ncn2[C@@H]2O[C@H](COP(=O)(O)OP(=O)(O)OP(O)(O)=S)[C@@H](O)[C@H]2O)c(=O)[nH]1 [GTPγS] | –
– | – | – | – | COc1cc(-n2c(=S)[nH]c3ccccc3c2=O)c(Cl)cc1Cl [mdivi-1] | did not inhibit oligomeric DRP1 GTPase activity; also recorded: do not inhibit DRP1 up to 100 μM
